The values that follow come from ChEMBL document CHEMBL1138590, “Discovery of novel dihydro-9,10-ethano-anthracene carboxamides as glucocorticoid receptor modulators” (Bioorg Med Chem Lett, 2009).

The nature of test [1]: Selectivity for human recombinant glucocorticoid receptor alpha over progesterone receptor.
Test [2] concerns the target T1, Mineralocorticoid receptor (Homo sapiens) (UniProt P08235).
T1 sequence (whole entry): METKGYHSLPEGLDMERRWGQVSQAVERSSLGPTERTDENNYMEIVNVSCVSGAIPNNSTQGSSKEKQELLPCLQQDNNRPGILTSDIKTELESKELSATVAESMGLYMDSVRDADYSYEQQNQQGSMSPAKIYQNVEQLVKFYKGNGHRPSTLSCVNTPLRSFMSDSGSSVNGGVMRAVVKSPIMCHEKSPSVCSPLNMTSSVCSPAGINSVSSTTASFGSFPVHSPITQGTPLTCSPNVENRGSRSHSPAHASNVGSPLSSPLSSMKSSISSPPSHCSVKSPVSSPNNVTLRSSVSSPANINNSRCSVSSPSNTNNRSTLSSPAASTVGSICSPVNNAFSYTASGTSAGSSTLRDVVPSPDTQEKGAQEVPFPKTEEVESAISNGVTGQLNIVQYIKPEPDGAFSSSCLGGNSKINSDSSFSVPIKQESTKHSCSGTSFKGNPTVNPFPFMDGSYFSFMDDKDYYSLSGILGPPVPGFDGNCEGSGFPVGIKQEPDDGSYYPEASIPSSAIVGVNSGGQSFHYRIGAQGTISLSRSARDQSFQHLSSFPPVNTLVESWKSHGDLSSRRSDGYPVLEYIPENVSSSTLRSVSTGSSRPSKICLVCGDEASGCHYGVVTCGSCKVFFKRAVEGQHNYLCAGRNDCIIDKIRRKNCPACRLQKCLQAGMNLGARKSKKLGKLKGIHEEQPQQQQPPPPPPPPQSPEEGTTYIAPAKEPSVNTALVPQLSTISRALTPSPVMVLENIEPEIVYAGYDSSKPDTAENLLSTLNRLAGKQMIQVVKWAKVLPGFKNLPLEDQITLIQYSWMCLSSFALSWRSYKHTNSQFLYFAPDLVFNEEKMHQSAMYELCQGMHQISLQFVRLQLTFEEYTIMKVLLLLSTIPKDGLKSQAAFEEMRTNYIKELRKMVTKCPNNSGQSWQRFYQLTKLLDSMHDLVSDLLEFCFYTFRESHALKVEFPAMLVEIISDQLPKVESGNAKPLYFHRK
Description: Antagonist activity at mineralocorticoid receptor in human A549 cells assessed as inhibition of 1.25 nM aldosterone-induced effect at 0.1 uM. Format: functional, cell-based.

In test [3] the target is T2, Glucocorticoid receptor (Homo sapiens, UniProt P04150).
T2 sequence (P04150 whole entry): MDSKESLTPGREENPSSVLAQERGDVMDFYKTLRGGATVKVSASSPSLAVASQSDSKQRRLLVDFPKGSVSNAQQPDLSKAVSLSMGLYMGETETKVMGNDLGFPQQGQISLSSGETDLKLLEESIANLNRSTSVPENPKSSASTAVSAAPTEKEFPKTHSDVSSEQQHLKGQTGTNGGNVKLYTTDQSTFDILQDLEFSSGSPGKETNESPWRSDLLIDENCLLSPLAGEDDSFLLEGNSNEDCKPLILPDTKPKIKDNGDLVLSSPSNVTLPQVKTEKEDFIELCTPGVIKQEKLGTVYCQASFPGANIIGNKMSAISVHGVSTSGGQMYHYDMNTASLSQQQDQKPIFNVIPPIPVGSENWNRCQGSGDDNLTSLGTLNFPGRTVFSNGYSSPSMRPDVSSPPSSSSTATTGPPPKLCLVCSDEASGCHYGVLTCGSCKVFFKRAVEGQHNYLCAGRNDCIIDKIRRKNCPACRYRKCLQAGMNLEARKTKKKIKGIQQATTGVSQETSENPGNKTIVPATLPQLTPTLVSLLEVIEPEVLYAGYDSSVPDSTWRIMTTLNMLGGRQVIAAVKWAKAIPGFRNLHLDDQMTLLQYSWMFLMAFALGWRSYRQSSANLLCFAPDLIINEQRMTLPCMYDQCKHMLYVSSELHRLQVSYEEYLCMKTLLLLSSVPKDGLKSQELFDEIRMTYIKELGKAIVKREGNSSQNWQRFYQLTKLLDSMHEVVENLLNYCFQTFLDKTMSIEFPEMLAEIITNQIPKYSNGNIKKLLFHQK
Description: Transrepression activity at GR in PMA-stimulated human A549 cells assessed as inhibition of AP1 response element-induced luciferase reporter gene activity. The format is cell-based.

The target of test [4] is T2, Glucocorticoid receptor. Description: Displacement of FITC-dexamethasone from human recombinant glucocorticoid receptor alpha by fluorescence polarization assay.
For test [5], the target named is T2, Glucocorticoid receptor. Description: Transrepression activity at GR in IL-1-beta-stimulated human A549 cells assessed as inhibition of NF-kappaB-dependent E-selectin transcription by luciferase reporter gene assay. Format: cell-based.
The target in test [6] is T2, Glucocorticoid receptor. Description: Agonist activity at GR ligand binding domain expressed in human NP1 cells assessed as glucocorticoid response element transactivation by GAL4 luciferase reporter gene assay. The format is cell-based. A general note: A reporter such as luciferase makes a cellular process visible.
The next test deals with T3, Androgen receptor (Homo sapiens, UniProt P10275).
T3 sequence (P10275 whole entry): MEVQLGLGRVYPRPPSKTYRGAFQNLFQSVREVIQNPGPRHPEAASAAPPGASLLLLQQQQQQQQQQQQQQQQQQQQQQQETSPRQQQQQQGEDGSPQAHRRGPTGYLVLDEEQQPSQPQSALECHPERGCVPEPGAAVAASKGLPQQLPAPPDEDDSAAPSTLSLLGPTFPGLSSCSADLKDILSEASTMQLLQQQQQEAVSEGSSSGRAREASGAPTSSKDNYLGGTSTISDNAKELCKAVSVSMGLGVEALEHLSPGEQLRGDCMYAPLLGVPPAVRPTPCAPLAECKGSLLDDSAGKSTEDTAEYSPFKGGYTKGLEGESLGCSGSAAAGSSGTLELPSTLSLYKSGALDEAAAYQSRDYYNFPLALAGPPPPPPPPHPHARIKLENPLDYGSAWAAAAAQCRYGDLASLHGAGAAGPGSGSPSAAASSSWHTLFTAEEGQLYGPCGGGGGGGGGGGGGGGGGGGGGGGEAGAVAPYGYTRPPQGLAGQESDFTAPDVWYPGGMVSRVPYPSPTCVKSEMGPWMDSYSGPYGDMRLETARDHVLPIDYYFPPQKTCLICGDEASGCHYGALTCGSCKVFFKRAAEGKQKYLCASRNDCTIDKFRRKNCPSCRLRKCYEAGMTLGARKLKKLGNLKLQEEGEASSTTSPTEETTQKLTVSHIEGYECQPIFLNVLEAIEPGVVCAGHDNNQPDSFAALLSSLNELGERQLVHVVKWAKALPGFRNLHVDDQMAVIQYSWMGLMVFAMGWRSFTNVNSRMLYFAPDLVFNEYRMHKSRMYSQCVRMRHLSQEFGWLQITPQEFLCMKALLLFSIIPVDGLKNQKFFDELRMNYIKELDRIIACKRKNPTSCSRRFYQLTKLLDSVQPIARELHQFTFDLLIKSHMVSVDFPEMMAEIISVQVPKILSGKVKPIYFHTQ
Description: Displacement of fluorescently labeled ligand from androgen receptor by fluorescence polarization assay.

In the next test the target is T4, Estrogen receptor (Homo sapiens, UniProt P03372).
T4 sequence (P03372 whole entry): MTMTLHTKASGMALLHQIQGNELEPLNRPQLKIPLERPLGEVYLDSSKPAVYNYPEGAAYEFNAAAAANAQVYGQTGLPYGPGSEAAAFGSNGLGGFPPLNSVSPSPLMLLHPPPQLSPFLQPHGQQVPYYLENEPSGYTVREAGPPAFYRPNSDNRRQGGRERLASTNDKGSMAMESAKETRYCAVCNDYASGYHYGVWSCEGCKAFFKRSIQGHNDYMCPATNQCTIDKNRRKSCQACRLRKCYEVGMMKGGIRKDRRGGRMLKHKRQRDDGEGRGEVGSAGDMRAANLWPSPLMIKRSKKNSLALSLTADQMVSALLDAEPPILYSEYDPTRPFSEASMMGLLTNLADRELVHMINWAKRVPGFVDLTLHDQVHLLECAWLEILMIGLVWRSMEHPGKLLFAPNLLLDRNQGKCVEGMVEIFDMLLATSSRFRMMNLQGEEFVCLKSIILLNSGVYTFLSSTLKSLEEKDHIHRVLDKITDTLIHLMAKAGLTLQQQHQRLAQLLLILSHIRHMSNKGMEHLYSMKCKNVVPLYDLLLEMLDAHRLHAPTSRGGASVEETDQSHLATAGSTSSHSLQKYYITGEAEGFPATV
Description: Displacement of […] from estrogen receptor alpha by fluorescence polarization assay. The method, boiled down:
(§1)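 Fluorescence polarization competition binding: the test compound competes with a fluorescently labelled ligand for binding to the full-length receptor or its ligand-binding domain. IC50 is fitted from the polarization signal with a four-parameter logistic equation. Ki is derived by Cheng–Prusoff, Ki = IC50/(1 + ligand concentration/Kd). Values are means of duplicate experiments.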
A general note: Polarisation of emitted light reports the rotation of a fluorescent probe.

For the next test, the target named is T5, Progesterone receptor (Homo sapiens, UniProt P06401).
T5 sequence (P06401 whole entry): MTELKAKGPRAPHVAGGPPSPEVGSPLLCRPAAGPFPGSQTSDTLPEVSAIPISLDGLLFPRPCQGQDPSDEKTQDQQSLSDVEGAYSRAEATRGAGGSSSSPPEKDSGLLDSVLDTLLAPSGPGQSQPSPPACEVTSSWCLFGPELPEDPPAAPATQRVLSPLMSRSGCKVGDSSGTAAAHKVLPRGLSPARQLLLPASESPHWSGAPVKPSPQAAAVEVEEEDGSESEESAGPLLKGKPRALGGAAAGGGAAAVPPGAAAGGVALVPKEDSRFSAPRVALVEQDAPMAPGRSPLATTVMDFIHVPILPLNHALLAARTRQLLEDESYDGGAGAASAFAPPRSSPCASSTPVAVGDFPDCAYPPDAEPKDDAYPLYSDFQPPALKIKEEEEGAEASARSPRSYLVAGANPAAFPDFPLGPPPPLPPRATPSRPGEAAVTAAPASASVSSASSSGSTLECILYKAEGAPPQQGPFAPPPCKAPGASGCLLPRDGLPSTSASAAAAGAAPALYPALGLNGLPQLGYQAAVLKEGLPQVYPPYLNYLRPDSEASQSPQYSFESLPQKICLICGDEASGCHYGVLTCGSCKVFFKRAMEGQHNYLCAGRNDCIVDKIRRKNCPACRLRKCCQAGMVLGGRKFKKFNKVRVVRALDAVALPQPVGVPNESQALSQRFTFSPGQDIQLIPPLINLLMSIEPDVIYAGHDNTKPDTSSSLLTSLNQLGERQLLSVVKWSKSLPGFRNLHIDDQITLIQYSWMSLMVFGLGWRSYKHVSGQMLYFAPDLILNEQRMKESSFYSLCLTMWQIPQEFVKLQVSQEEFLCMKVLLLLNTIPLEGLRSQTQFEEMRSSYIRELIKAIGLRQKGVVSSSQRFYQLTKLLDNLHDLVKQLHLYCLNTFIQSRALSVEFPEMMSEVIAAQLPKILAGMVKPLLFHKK
Description: Displacement of […] from progesterone receptor by fluorescence polarization assay. In short, it runs like this:
as §1

The nature of test [7]: Selectivity for human recombinant glucocorticoid receptor alpha over androgen receptor.
A short description of test [8]: Selectivity for human recombinant glucocorticoid receptor alpha over estrogen receptor alpha.

`Cc1cnc(NC(=O)C2(C)CC3c4ccccc4C2c2ccccc23)s1` (single isomer, unassigned; isomer A) [listing 1 of 2 here]: the fold change (FC) in test [1] is > 2500. Further, the inhibition (usually the relative decrease from the control value, in per cent) in test [2] is 5%.

Consider `CC12CC(C)(C(=O)Nc3nncs3)C(c3ccccc31)c1ccccc12` (single isomer, unassigned; isomer A), for which the EC50 – broadly, the concentration at which the effect is half-maximal – was found to be 11.4 nM at Glucocorticoid receptor [3], 8.3 nM on Glucocorticoid receptor [5] and 111 nM at Glucocorticoid receptor [6]. The Ki (usually the equilibrium dissociation constant of an inhibitor or competing ligand from its target) is 1.3 nM on Glucocorticoid receptor [4], 9300 nM at Androgen receptor, > 5000 nM at Estrogen receptor and 35 nM at Progesterone receptor.

Take `Cc1cnc(NC(=O)C2(C)CC3c4ccccc4C2c2ccccc23)s1` (single isomer, unassigned; isomer A) [listing 2 of 2 here]: the EC50 on Glucocorticoid receptor [3] worked out at 345 nM. Further, the inhibition constant (Ki) on Glucocorticoid receptor [4] was 4.1 nM; at Androgen receptor it was > 10000 nM; at Estrogen receptor it was > 5000 nM; at Progesterone receptor it was > 10000 nM.

On to `CC1(C(=O)Nc2nccs2)CC2c3ccccc3C1c1ccccc12` (configuration not stated), for which the results for the 50% effective concentration (EC50) on Glucocorticoid receptor [3], on Glucocorticoid receptor [5] and at Glucocorticoid receptor [6] were 268 nM, 30.7 nM and > 10000 nM, respectively. Also, the fold change (FC) in test [7] and in [8] was > 1000 each time. Also, the inhibition constant (Ki) on Glucocorticoid receptor [4] is 2.9 nM.

On to `CC12CC(C)(C(=O)Nc3nccs3)C(c3ccccc31)c1ccccc12` (stereo in doubt; 17a), for which the EC50 on Glucocorticoid receptor [3] is 5.3 nM; on Glucocorticoid receptor [5], 1.4 nM; at Glucocorticoid receptor [6], 117 nM. Further, the Ki is 1 nM at Glucocorticoid receptor [4], 2900 nM at Androgen receptor, > 5000 nM at Estrogen receptor and 31 nM at Progesterone receptor.
